Assays:
Format in all cases: cell-based
[1] = test system: c-MYC; test: c-MYC protein level by immunoblot in BL cell lines; details: for c-MYC level upon withdrawal of compound from culture media: 1.0 µM for 24 hours, then removal, Namalwa and Ramos cells; for Time for c-MYC to recover to control level after compound removal: Namalwa cells, 24 hrs treatment (1.0 µM), three washes; for c-MYC level suppression: overnight treatment with increasing doses, BL cells, immunoblot
[2] = test system: SLC19A1; test: SLC19A1 expression by RT-qPCR in Namalwa cells; details: for Time for SLC19A1 to recover to control treatment level post compound removal: 24 hours treatment (1.0 µM), qPCR
[3] = test system: BL cell lines; test: Caspase-Glo 3/7 apoptosis induction assay in BL cell lines; details: 24 hour treatment, four BL cell lines; ARV-825 0.1 µM, JQ1 1.0 µM, OTX015 1.0 µM
How it was run: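 Four Burkitt lymphoma lines (Namalwa, Ramos, CA-46, DAUDI; from ATCC, maintained as instructed) were exposed for 24 hours to test compounds at 0.1 or 1.0 µM. Puromycin served as the apoptosis-induction positive control. Caspase 3/7 activity was read by luminescent Caspase-Glo 3/7 assay following the manufacturer's protocol.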

[4] = molecular target: BRD4 (Homo sapiens, UniProt O60885); test: BRD4 protein level by immunoblot in BL cell lines
[5] = test system: BL cell lines; test: Proliferation by CellTiter-Glo assay in BL cell lines; details: 72 hours; for Effect on proliferation: BL cell lines, CTG assay
How it was run: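 Burkitt lymphoma cells were seeded at 50000 per 100 µl in 96-well plates and given increasing concentrations of test compound. After 72 hours, CellTiter-Glo reagent was added and luminescence was read. Relative growth was calculated against DMSO-treated control cells.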

[6] = test system: Ramos cells; test: PARP cleavage by immunoblot; details: 48 hours, 0.1 µM
[7] = test system: BRD2; test: BRD2 protein degradation by immunoblot; details: Supp Figure 3
[8] = test system: BRD3; test: BRD3 protein degradation by immunoblot; details: Supp Figure 3

| Effect on BRD4 protein level [4] | SMILES | c-MYC level upon withdrawal of compound from culture media [1] | Time for c-MYC to recover to control level after compound removal [1] | c-MYC level suppression [1] | Time for SLC19A1 to recover to control treatment level post compound removal [2] | Caspases 3/7 activity [3] | Effect on proliferation [5] | SLC19A1 suppression ([2]; compared with JQ1 and OTX015) | Proliferation suppression in presence of excessive pomalidomide ([5]; ARV-825 0.01 or 0.1 µM with pomalidomide 1.0 or 10.0 µM) | Apoptosis (PARP cleavage) [6] | BRD2 degradation [7] | BRD3 degradation [8] |
| --- | --- | --- | --- | --- | --- | --- | --- | --- | --- | --- | --- | --- |
| – | Cc1sc2c(c1C)C(c1ccc(Cl)cc1)=N[C@@H](CC(=O)Nc1ccc(O)cc1)c1nnc(C)n1-2 [OTX015] | rapidly restored to normal | 4 h | unable to suppress c-MYC levels fully | 6 h | not with high dose of JQ1 and OTX015 | – | – | – | – | – | – |
| no impact on BRD4 protein levels | Nc1cccc2c1C(=O)N(C1CCC(=O)NC1=O)C2=O (centres unmarked) [pomalidomide] | – | – | – | – | – | didn’t show any significant effects | – | – | – | – | – |
| – | Cc1sc2c(c1C)C(c1ccc(Cl)cc1)=N[C@@H](CC(=O)Nc1ccc(OCCOCCOCCOCCNc3cccc4c3C(=O)N(C3CCC(=O)NC3=O)C4=O)cc1)c1nnc(C)n1-2 (some centres unmarked) [ARV-825] | – | – | more pronounced downregulation of c-MYC | – | increased caspases 3/7 activity | more pronounced suppression of proliferation than both JQ1 and OTX015 | suppressed more substantially | rescued the proliferation suppression effect | significant apoptosis | can be degraded | can be degraded |
| – | Cc1sc2c(c1C)C(c1ccc(Cl)cc1)=N[C@@H](CC(=O)OC(C)(C)C)c1nnc(C)n1-2 [JQ1] | rapidly restored to normal | 4 h | unable to suppress c-MYC levels fully | 6 h | not with high dose of JQ1 and OTX015 | – | – | – | – | – | – |

Reference: article PMC4475452 (Chemistry & biology, 2015)
